High-throughput results as filed in PubChem.
TRPC4 PAM: TRPC4 (mouse) allosteric potentiation; Q9QUQ5; HEK293 TRPC4beta/mu-opioid, DAMGO EC20, Fluo-4 Ca2+ flux; hits give high values; B-score at 10 µM; 0.42% of 310,000 active; AID 2227;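 active means B-score of calcium response area above 5 SD of library B-scores, with initial fluorescence ratio within 5 SD of library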;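 further: B-score of integrated fluorescence ratio over time as area under calcium response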
TRPC6 inhibitor: blocks the mouse TRPC6 cation channel; Q61143; AID 2553; B-score at 10 µM; 1.1% of 310,000 active; HEK293-TRPC6, membrane potential dye, ACh-evoked depolarization; hits give low values;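 active means B-score under library mean minus 3 SD, initial fluorescence not abnormally high, positive integrated signal ratio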;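 further: B-score derived from integrated fluorescence ratio over the kinetic read; more negative B-score means stronger inhibition of depolarization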
Target sequence (Q61143 whole entry, looked up): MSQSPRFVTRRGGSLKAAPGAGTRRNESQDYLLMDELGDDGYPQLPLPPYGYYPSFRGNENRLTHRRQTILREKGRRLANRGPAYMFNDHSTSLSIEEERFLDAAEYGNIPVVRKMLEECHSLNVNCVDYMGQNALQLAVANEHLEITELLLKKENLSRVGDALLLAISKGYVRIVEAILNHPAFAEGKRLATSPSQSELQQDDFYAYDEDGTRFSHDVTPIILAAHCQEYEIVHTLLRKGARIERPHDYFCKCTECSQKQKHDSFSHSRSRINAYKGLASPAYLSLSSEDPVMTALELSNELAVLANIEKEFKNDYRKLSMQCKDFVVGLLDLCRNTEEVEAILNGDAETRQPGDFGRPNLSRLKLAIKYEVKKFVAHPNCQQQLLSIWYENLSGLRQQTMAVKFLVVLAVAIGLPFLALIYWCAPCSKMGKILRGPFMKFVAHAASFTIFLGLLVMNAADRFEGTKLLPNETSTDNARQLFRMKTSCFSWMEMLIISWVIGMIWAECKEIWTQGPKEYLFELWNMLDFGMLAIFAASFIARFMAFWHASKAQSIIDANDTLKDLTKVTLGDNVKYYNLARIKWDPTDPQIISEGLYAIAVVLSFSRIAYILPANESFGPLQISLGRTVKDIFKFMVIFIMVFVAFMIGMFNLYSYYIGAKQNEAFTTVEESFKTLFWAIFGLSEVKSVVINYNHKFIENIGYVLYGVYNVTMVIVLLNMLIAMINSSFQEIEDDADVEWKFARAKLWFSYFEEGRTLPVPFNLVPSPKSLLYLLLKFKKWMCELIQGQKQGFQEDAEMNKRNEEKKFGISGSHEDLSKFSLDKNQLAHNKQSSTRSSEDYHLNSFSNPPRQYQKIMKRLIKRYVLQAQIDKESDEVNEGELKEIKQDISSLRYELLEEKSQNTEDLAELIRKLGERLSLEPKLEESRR
TRPC4 act: opens the mouse TRPC4 cation channel; B-score at 10 µM; Q9QUQ5; HEK293 TRPC4beta/mu-opioid, Fluo4 calcium fluorescence; hits give high values; 0.49% of 310,000 active;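 active means B-score above 5 SD of library B-scores, and initial fluorescence ratio not above library mean plus 5 SD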;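 further: positive B-score marks a calcium rise read as TRPC4 activation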
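Test system: HEK293 cells stably co-expressing mouse TRPC4beta and mu-opioid receptor | Schedule: Fluo4 dye loading 45 min at room temperature, 110 s recording | Measured by: Kinetic Fluo4 calcium fluorescence, 5 s baseline at 1 Hz | Evaluation: B score of integrated ratio | Controls: Buffer (low) and maximal DAMGO (high)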
TRPC6 activator: activators of mouse TRPC6 channel; B-score at 10 µM; HEK293-TRPC6 membrane potential dye fluorescence; hits give high values; Q61143; AID 2550; 0.13% of 310,000 active;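 active means B-score of the integrated fluorescence ratio above library mean plus 3 SD, and starting fluorescence ratio within library mean plus 5 SD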;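 further: higher score means more depolarization so channel activation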
TRPC4 inh: blocks the mouse TRPC4 cation channel; 0.39% of 300,000 active; HEK293 TRPC4beta/mu-opioid, DAMGO-evoked Fluo4 calcium flux; hits give low values; B-score at 10 µM; Q9QUQ5; AID 2247;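 active means B-score over 3 SD under the library average, no early fluorescence shift, positive overall ratio signal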
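Material: HEK293 cells with stable TRPC4beta plus mu-opioid receptor expression / Probe or stimulus: DAMGO in two steps, submaximal then maximal / Compound: single concentration per test compound / Technique: kinetic Fluo4 fluorescence imaging of calcium influx / Read-out: per-well B score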
Starred values were filed as active, the others as inactive; i = inactive; · = no result given. In the library only some 2.3% were active in any assay of this set; here they are far more common.

SMILES	TRPC4 PAM	TRPC6 inhibitor	TRPC4 act	TRPC6 activator	TRPC4 inh
CN1CCC(=O)N([C@H](CSc2ccccc2)Cc2ccccc2)CC1	i	i	i	i	i
COc1ccc(C(=O)NNC(=S)NC(=O)c2ccc(F)cc2)cc1Br	i	i	49*	i	i
CNCC(O)COc1cccc(OC)c1 (stereo unspecified)	i	i	i	i	i
OC(CNCc1ccc(Cl)cc1)COc1ccccc1 (stereo unspecified)	i	i	i	i	i
CC(C)(C)c1ccc(-c2nc3cc(N)ccc3o2)cc1	18*	i	i	i	i
Cc1cc(C(C)(C)C)c(O)c(C)c1CC1=NCCN1	17*	i	i	i	i
C/C(Cl)=C/Cn1c(SCCN2CCOCC2)nc2c1c(=O)[nH]c(=O)n2C	i	i	i	i	i
C=CS(=O)(=O)c1sc(Cl)c(N2CCOCC2)c1[N+](=O)[O-]	i	i	i	i	-6*
COC(=O)CSc1ccsc1C(=O)O	i	i	i	i	i
COc1ccc(CNC(=S)Nc2cccc(F)c2)cc1	i	i	i	i	i
CCOC(=O)c1c(C)n(-c2ccccc2)c2ccc(O)cc12	i	i	i	i	i
Cc1nn(C(C)C(=O)NCCc2cccs2)c(=O)c2nn(-c3ccccc3)c(C)c12 (stereo unspecified)	i	i	i	i	i
CCCCN(CC)CCNC(=O)c1ccc2c(Cl)c3c(nc2c1)CCC3	12*	i	132*	i	i
CCCOc1ccc(C(=O)NC(=S)NNC(=O)c2c(-c3ccccc3)noc2C)cc1	i	i	194*	i	i
O=C(COc1ccccc1)NNC(=S)NC(=O)c1ccc(Cl)cc1Cl	i	i	69*	i	i
CCc1cc(=O)oc2c(CNCc3ccccc3F)c(O)c(Cl)cc12	17*	i	i	i	i
COC(=O)c1ccccc1N=Nc1c(N)[nH][nH]c1=O	82*	i	47*	i	i
OC(CNCCc1ccc(C(F)(F)F)cc1)COc1cccc2ccccc12 (stereo unspecified)	i	i	60*	i	i
CC(=O)Nc1ccc(S(=O)(=O)NCc2nc(-c3ccccc3C)no2)cc1	i	i	i	i	i
O=C(COc1cccc(Cl)c1)Nc1ccccc1N1CCCCC1	i	i	i	i	i
O=C(c1cccc([N+](=O)[O-])c1)N1CCCC(C(=O)N2CCCCCC2)C1 (stereo unspecified)	29*	i	i	i	i
CC(C)C[C@@H](COc1ccccc1)N1CCN(CCc2ccccc2)CCC1=O	i	i	i	i	·
O=C(CCOc1ccccc1)Nc1ccccc1F	i	i	i	i	i
CCOC(=O)C1=C(COC(=O)COc2ccc(C#N)cc2)NC(=O)NC1C (stereo unspecified)	i	i	i	i	i
COc1cccc(N(CC(=O)NCCSCc2ccc(Cl)cc2)S(C)(=O)=O)c1	i	i	i	i	i
SMILES	TRPC4 PAM	TRPC6 inhibitor	TRPC4 act	TRPC6 activator	TRPC4 inh
COc1cc(NC(=O)CCc2nnc3ccc(N4CCC5(CC4)OCCO5)nn23)cc(OC)c1	i	i	i	i	i
COc1ccccc1N(C(=O)c1snc(C(N)=O)c1N)C(C(=O)NCc1ccccc1)c1ccc(C)o1 (stereo unspecified)	i	i	i	i	-6*
CN(CCNC(=O)c1ccc(/C=N/O)nc1)Cc1ccccc1	22*	i	i	i	i
COC(=O)c1ccccc1NC(=O)CN1CCN(C23CC4CC(CC(C4)C2)C3)CC1	i	i	i	19.8*	i
CCC(C)(C)n1nnnc1C(c1cccnc1)N1CCC(Cc2ccccc2)CC1 (stereo unspecified)	i	i	i	i	-6*
Nc1nonc1-n1nnc(C(=O)N/N=C/c2cccc(O)c2)c1CN1CCCC1	i	i	i	i	i
Cc1ccc(CCNC(=O)CSCc2ccc(F)cc2)cc1	i	i	i	i	i
Cc1onc(-c2ccccc2Cl)c1C(=O)Nc1ccc(S(=O)(=O)N2CCCC2)cc1	10*	i	i	i	i
CCOc1ccc(-n2cc(-c3ccccc3)c3c(N4CCOCC4)ncnc32)cc1	16*	i	i	i	i
CCOC(=O)C1(CC2CCCCO2)CCN(Cc2cn[nH]c2-c2cccc(F)c2)CC1 (stereo unspecified)	i	i	76*	i	i
CNC[C@H](O)c1cccc(O)c1	i	i	52*	i	i
O=C(C1CCOCC1)N1CCCC(N2CCN(c3cccc(C(F)(F)F)c3)CC2)C1 (stereo unspecified)	i	i	i	i	i
COc1ccc(NC(=O)c2c(-c3c(Cl)cccc3Cl)noc2C)c(OC)c1	i	i	i	i	i
Cc1cc(F)ccc1S(=O)(=O)NCC(c1cccnc1)N1CCc2ccccc21 (stereo unspecified)	i	i	i	i	i
CC(=O)Nc1ccc(C(=O)NCC(c2ccco2)N(C)C)cc1 (stereo unspecified)	i	i	i	i	i
CC(=O)c1ccc(NC(=O)C2CCCN(S(=O)(=O)c3ccc(-n4cnnn4)cc3)C2)cc1 (stereo unspecified)	i	i	i	i	i
CCOc1ccc(/C=C/C2=Cc3c(sc(NC(=O)CSc4n[nH]c(N)n4)c3C#N)C(C)(C)C2)cc1	17*	i	i	i	i
O=C(N/N=C/c1ccc(OC(=O)c2cccs2)cc1)c1ccccn1	i	i	i	i	i
O=C(NCCCNCCCNC(=O)c1ccc(/C=N/O)nc1)c1ccc(/C=N/O)nc1	i	i	i	i	i
NCCCNC(=O)c1cc2ccccc2[nH]1	i	i	106*	i	i
Cc1ccc(-c2cc(-c3ccccc3)nc(NN)n2)cc1	12*	i	i	i	i
O=[N+]([O-])c1ccc(SCCc2ccccn2)cc1	14*	i	i	i	i
Cc1ccc(NC(=O)C2CCCN2c2nn3c(=O)cc(C)nc3s2)cc1 (stereo unspecified)	i	i	i	i	i
Cc1csc(NC(=O)c2sc3nc(-c4cccs4)ccc3c2N)n1	10*	i	47*	i	i
CCN1/C(=C/c2ccc3cccc(C)c3[n+]2CC)Sc2ccccc21	15*	i	335*	i	-6*
CCN1CCCC(OC(=O)c2cc(-c3ccc(C)cc3)nc3ccccc23)C1 (stereo unspecified)	14*	i	i	i	i
Cc1nc(NCCc2cnc[nH]2)c2oc3ccccc3c2n1	i	i	82*	i	i
Cc1ccc(NC(=S)N2CCCN(Cc3ccc(F)cc3)C2)c(C)c1	i	i	60*	i	i
O=C(CCSc1nc(-c2ccco2)cc(C(F)(F)F)n1)N1CCN(c2ccccn2)CC1	i	-6.34*	i	i	i
